# The source made the active and inactive calls. The calls are words filed in the database; no cut-off is given here.
# How the values were obtained:
# [1] = target: Protective antigen (Bacillus anthracis) (UniProt P13423); test: Inhibition of Bacillus anthracis Protective antigen-mediated cytotoxicity in RAW264.7 cells compound co-treated for 5 hrs with antigen by MTT assay in presence of lethal factor; format: cell-based
# [2] = target: Protective antigen (Bacillus anthracis) (UniProt P13423); test: Inhibition of Bacillus anthracis Protective antigen assessed as reduction in PA83 level in CHO C4 cells at 100 uM after 1 hr by Western blot analysis relative to untreated-control; format: cell-based
# Homo sapiens = organism: Homo sapiens; test: Inhibition of human furin-mediated TGFalpha-PE38 cleavage at 1 to 100 uM after 1 hr by Western blot analysis
# Summary of the method: (§1)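 Substrate at 100 nM (purified PA for PA83 cleavage; TGFα-PE38 with a furin-cleavable RKKR linker) was mixed with 1, 10 or 100 μM inhibitor, or 1% DMSO. Buffer: 50 mM Hepes pH 7.5, 2 mM CaCl2, 0.5 mM EDTA, 0.2% octyl glucoside. Soluble human furin was added at 1 nM final for 1 h at 37°C. The reaction was boiled in SDS dye, run on a 4–20% gel and blotted with anti-PA or anti-Pseudomonas exotoxin serum.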
# [3] = target: Protective antigen (Bacillus anthracis) (UniProt P13423); test: Inhibition of human furin-mediated Bacillus anthracis PA83 cleavage at 1 to 100 uM after 1 hr by Western blot analysis; summary of the method: as §1
# [4] = target: Protective antigen (Bacillus anthracis) (UniProt P13423); test: Inhibition of Bacillus anthracis Protective antigen-mediated cytotoxicity in human HT1080 cells by MTT assay in presence of fetal bovine serum; format: cell-based; details: HT-1080
# HT-1080 [5] = test: Cytotoxicity against human HT1080 cells at 10 to 100 uM by MTT assay; format: cell-based; details: ht-1080, 100 µM
# Summary of the method: (§2)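 Compound toxicity was measured in serum-free DMEM with 10 mM Hepes pH 7.3 and gentamicin at 37°C, by MTT read-out. There were two exposure schemes: a 5-h exposure, or a 54-h incubation in which the inhibitor was removed from the medium after 5 h. MTT cannot distinguish growth inhibition from toxicity.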
# [6] = target: Protective antigen (Bacillus anthracis) (UniProt P13423); test: Inhibition of Bacillus anthracis Protective antigen assessed as reduction in PA63 level in CHO C4 cells at 100 uM after 1 hr by Western blot analysis relative to untreated-control; format: cell-based
# RAW264.7 [7] = test: Cytotoxicity against mouse RAW264.7 cells at 10 to 100 uM by MTT assay; format: cell-based; details: raw264.7, 100 µM; summary of the method: as §2
# [8] = target: Protective antigen (Bacillus anthracis) (UniProt P13423); test: Inhibition of Bacillus anthracis Protective antigen-mediated cytotoxicity in RAW264.7 cells at 3 uM compound co-treated for 5 hrs with antigen measured after 48 hrs by MTT assay in presence of FP59; format: cell-based
# [9] = target: Protective antigen (Bacillus anthracis) (UniProt P13423); test: Inhibition of Bacillus anthracis Protective antigen assessed as reduction in PA83 level in CHO C4 cells at 100 uM after 1 hr by Western blot analysis relative to untreated-control in presence of lethal factor; format: cell-based
# [10] = target: Protective antigen (Bacillus anthracis) (UniProt P13423); test: Inhibition of Bacillus anthracis Protective antigen-mediated cytotoxicity in RAW264.7 cells at 10 uM compound co-treated for 5 hrs with antigen by MTT assay in presence of lethal factor; format: cell-based
# [11] = target: Protective antigen (Bacillus anthracis) (UniProt P13423); test: Inhibition of Bacillus anthracis Protective antigen-mediated cytotoxicity in RAW264.7 cells by MTT assay in presence of fetal bovine serum; format: cell-based
# [12] = target: Protective antigen (Bacillus anthracis) (UniProt P13423); test: Inhibition of matrix metalloprotease activated Bacillus anthracis Protective antigen-mediated cytotoxicity in HT1080 cells at 100 uM compound co-treated for 5 hrs with antigen measured after 48 hrs by MTT assay in presence of FP59; format: cell-based; details: HT-1080
# [13] = target: Protective antigen (Bacillus anthracis) (UniProt P13423); test: Inhibition of Bacillus anthracis Protective antigen-mediated cytotoxicity in HT1080 cells at 100 uM compound co-treated for 5 hrs with antigen measured after 48 hrs by MTT assay in presence of FP59; format: cell-based; details: HT-1080
# [14] = target: Protective antigen (Bacillus anthracis) (UniProt P13423); test: Inhibition of Bacillus anthracis Protective antigen-mediated cytotoxicity in RAW264.7 cells at 100 uM compound co-treated for 5 hrs with antigen by MTT assay in presence of lethal factor; format: cell-based
# [15] = target: Protective antigen (Bacillus anthracis) (UniProt P13423); test: Inhibition of Bacillus anthracis Protective antigen-mediated cytotoxicity in RAW264.7 cells at 100 uM compound co-treated for 5 hrs with antigen measured after 48 hrs by MTT assay in presence of FP59; format: cell-based
# RAW264.7 [16] = test: Cytotoxicity against mouse RAW264.7 cells compound incubated at 10 to 100 uM for extended period by MTT assay; format: cell-based; details: raw264.7, 100 µM; summary of the method: as §2
# HT-1080 [17] = test: Cytotoxicity against human HT1080 cells compound incubated at 10 to 100 uM for extended period by MTT assay; format: cell-based; details: ht-1080, 100 µM; summary of the method: as §2
# Protective antigen (Bacillus anthracis), sequence (P13423 whole entry): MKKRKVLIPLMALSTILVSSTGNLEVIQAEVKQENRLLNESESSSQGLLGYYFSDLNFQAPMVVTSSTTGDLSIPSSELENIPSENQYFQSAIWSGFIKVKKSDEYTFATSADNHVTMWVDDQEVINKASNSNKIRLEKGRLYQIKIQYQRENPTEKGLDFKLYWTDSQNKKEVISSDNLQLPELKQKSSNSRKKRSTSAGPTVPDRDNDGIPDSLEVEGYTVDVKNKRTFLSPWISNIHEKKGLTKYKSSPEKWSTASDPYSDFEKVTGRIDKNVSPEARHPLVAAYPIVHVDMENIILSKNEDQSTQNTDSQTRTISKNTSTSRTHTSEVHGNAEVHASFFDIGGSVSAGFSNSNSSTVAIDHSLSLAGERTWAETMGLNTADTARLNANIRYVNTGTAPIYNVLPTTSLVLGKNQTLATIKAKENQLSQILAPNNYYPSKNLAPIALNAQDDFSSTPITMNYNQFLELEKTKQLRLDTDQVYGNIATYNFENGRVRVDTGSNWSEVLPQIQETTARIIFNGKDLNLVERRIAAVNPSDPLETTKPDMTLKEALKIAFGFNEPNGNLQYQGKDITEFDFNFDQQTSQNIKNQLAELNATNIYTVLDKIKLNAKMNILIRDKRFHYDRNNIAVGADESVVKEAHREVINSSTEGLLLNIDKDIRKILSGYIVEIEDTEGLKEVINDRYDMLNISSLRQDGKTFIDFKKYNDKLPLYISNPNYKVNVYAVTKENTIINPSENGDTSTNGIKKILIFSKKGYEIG
SMILES,inhibition [1],inhibition [2],inhibition (Homo sapiens),inhibition [3],inhibition [4],Activity (HT-1080 [5]),inhibition [6],Activity (RAW264.7 [7]),inhibition [8],inhibition [9],inhibition [10],inhibition [11],inhibition [12],inhibition [13],inhibition [14],inhibition [15],Activity (RAW264.7 [16]),Activity (HT-1080 [17])
NC(=O)c1ccccc1NC(=O)c1cccc(C(=O)Nc2ccccc2C(N)=O)c1,Active,–,–,–,–,–,–,–,–,–,–,–,–,–,–,–,–,–
NC(=O)c1ccccc1NC(=O)c1ccc(C(=O)Nc2ccccc2C(N)=O)cc1,–,inactive,inactive,inactive,inactive,Non-toxic,Active,Non-toxic,Active,inactive,Active,inactive,–,–,–,–,–,–
O=c1c(O)c(-c2ccc(O)c(O)c2)oc2cc(O)cc(O)c12,–,inactive,inactive,inactive,inactive,–,inactive,–,–,inactive,–,inactive,Active,Active,Active,Active,–,–
Oc1ccccc1/C=N/c1ccc(Cc2ccc(/N=C/c3ccccc3O)c(O)c2)cc1O,–,inactive,inactive,Active,inactive,–,Active,–,Active,inactive,Active,inactive,–,–,–,–,Toxic,Toxic

# Reference: ChEMBL document CHEMBL2176964, “Small molecule inhibitors of Bacillus anthracis protective antigen proteolytic activation and oligomerization” (J Med Chem, 2012)
